Source: PubChem
Shown are actives, neighbours in structure and some others; about 2.2% of the full set was active somewhere.
IMP-1 inh-1: inhibitors of Pseudomonas aeruginosa IMP-1 metallo-beta-lactamase. inhibition, % at 5.6 µM. 290,000 tested, 0.45% active. purified IMP-1, nitrocefin hydrolysis, epi-absorbance fluorescence. AID 1556;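 active means inhibition above the mean plus 3 SD of all compounds in the same screening run, cut at about 4.5% in these data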;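 further: 0% = IMP-1 with DMSO and 100% = DMSO wells lacking enzyme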
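system = purified recombinant IMP-1 beta-lactamase | amount = 0.2 nM IMP-1, as dispensed | medium = HEPES buffer pH 7.1 with ZnSO4 and Brij 35 | times = 25 °C, 15 min preincubation, 25 min reaction | detection = plate fluorescence quenching by hydrolysis product, ex 480/em 530 nm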
VIM-2 inhibitor: inhibitors of Pseudomonas aeruginosa VIM-2 metallo-beta-lactamase; 290,000 tested, 0.89% active; AID 1527; purified VIM-2, nitrocefin hydrolysis, epi-absorbance fluorescence; inhibition, % at 5.6 µM;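 active means inhibition above the mean of all tested compounds plus 3 SD, cutoff set per screening run, cut at about 7.5% in these data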;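 further: red hydrolysis product quenches plate fluorescence so inhibitors raise well fluorescence; 0% = enzyme with DMSO and 100% = DMSO without enzyme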
Bcl-xL primary: inhibitors of human Bcl-xL. GST-Bcl-xL / FITC-Bim BH3 peptide fluorescence polarization. inhibition, % at 10.9 µM. 320,000 tested, 0.7% active. AID 2129;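 active means inhibition above the mean of all tested compounds plus 3 SD, cutoff set per campaign, cut at about 30% in these data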;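 further: 0% = DMSO wells and 100% = unlabeled Bim-BH3 peptide competitor; inhibitors lower millipolarization by displacing the labeled peptide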
MEX-5 binding: C. elegans MEX-5 TCR-2 RNA binding activity; Q9XUB2; MEX-5/FITC-TCR2 RNA binding, fluorescence polarization; active compounds read low; activity score (negative = inhibition of binding), % at 10 µM; 300,000 tested, 0.38% active;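 active means inhibition past about -25% in most replicates, and total fluorescence under double the plate's negative control median, limit read from the data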;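 further: 0% = DMSO and -100% = 5 µM competing unlabeled TCR2 RNA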
EBV gp42 block: inhibitors of Epstein-Barr virus glycoprotein 42; Fluorescence polarization binding assay, mP read-out; Q1HVG2; 220,000 tested, 0.42% active; AID 1085; inhibition, % (tested at 21.74 µM); in the data active means inhibition above about 50%
GLD-1 RNA inh: GLD-1-TGE RNA interaction inhibition (C. elegans). purified GLD-1 + fluorescein TGE RNA, fluorescence polarization. inhibition, % at 5.96 µM. 320,000 tested, 0.44% active. AID 2280;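 active means percent inhibition above a per-plate cutoff, the plate mean of test compounds plus 3 SD, cut at about 30% in these data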;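 further: 0% = DMSO wells with GLD-1 and probe and 100% = wells lacking GLD-1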
Target sequence (Q17339 whole entry, looked up): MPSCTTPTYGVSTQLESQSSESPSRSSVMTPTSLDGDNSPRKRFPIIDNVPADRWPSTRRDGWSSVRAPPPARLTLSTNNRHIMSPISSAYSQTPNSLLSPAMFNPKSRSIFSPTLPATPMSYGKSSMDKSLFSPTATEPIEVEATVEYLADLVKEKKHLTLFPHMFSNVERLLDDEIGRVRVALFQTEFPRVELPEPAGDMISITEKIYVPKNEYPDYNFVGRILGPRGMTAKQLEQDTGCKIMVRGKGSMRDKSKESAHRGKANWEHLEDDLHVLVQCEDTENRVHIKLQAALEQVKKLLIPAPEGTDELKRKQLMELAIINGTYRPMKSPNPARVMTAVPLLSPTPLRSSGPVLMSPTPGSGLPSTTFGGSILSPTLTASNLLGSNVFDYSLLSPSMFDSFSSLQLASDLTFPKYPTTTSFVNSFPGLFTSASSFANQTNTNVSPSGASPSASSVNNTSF
IMP-1 inh-2: blocks IMP-1 metallo-beta-lactamase in VIM-2 selectivity screen. inhibition, % at 5.6 µM. 1,300 tested, under 10 active. purified IMP-1, nitrocefin hydrolysis, epi-absorbance fluorescence. shares compounds with VIM-2 inhibitor. AID 1856; call rule not given here;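 further: 0% = enzyme with vehicle and 100% = vehicle without enzyme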
VIM-2 FRET inh: counter-screen for VIM-2 inhibitors: epi-absorbance artifacts via FRET. purified VIM-2, CCF2 FRET substrate hydrolysis. AID 1857. inhibition, % at 5.6 µM. shares compounds with VIM-2 inhibitor. 1,300 tested, 23% active;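 active means inhibition above the mean of all tested compounds plus 3 SD, cut at about 19% in these data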;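 further: 0% = VIM-2 plus DMSO and 100% = no enzyme wells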
TEM-1 counter: blocks E. coli TEM-1 beta-lactamase in VIM-2 selectivity screen; shares compounds with VIM-2 inhibitor; Purified TEM-1, nitrocefin hydrolysis, epi-absorbance fluorescence; inhibition, % at 5.6 µM; 1,300 tested, 3% active; AID 1866;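 active means inhibition above that campaign's mean inhibition plus 3 SD, cut at about 0.46% in these data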;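 further: 0% = TEM-1 with DMSO and 100% = TEM-1 with 100 µM potassium clavulanate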
VIM-2 inh conf: confirmation of P. aeruginosa VIM-2 metallo-beta-lactamase inhibitors. purified VIM-2, nitrocefin hydrolysis, epi-absorbance. 1,300 tested, 96% active. shares compounds with VIM-2 inhibitor. inhibition, % at 5.6 µM. AID 2187;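 active means inhibition of the VIM-2 beta-lactamase enzyme above about 11% from the earlier first-round screen, limit read from the data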;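 further: 0% = VIM-2 with DMSO and 100% = buffer wells without enzyme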
The depositor's hits bear a star; nt = no result given.

SMILES	IMP-1 inh-1	VIM-2 inhibitor	Bcl-xL primary	MEX-5 binding	EBV gp42 block	GLD-1 RNA inh	IMP-1 inh-2	VIM-2 FRET inh	TEM-1 counter	VIM-2 inh conf
Cc1cccc(NC(=O)CNC(=O)COC(=O)C2CC2C)c1C (stereo not drawn)	nt	nt	nt	nt	nt	0.6	nt	nt	nt	nt
CCCCN(C(C)=O)c1c(N)n(CCC)c(=O)n(CC(=O)Nc2cc(Cl)cc(Cl)c2)c1=O	-2.0	-1.6	-1.8	-1.4	-9.0	2.9	nt	nt	nt	nt
COc1cccc(C(C(=O)NC2CCCC2)N(C(=O)c2csnn2)C2CC2)c1 (stereo not drawn)	-2.1	-2.0	0.7	-1.2	nt	-4.9	nt	nt	nt	nt
O=C(NC1CCCN(CCc2ccccc2)C1)c1c(F)cccc1F (stereo not drawn)	-1.4	-1.4	5.5	1.6	nt	6.1	nt	nt	nt	nt
Cc1n[nH]c(C)c1N1C(=O)c2cccc3cc(Br)cc(c23)C1=O	-2.2	14.9*	9.7	1.7	-16.7	-0.8	-2.2	-4.8	-5.1	25.8*
Cc1nc2c3ccccc3nc(NNC(=O)CCC(=O)N3CCC(C)CC3)n2n1	-4.5	-4.6	-0.8	-18.9	nt	4.7	nt	nt	nt	nt
CNC(=S)N/N=C(\C)c1ccc(-n2ccnc2)cc1	1.3	23.4*	2.5	-2.5	4.0	2.9	-3.8	-15.2	-7.3	43.0*
COc1ccc(NC(=O)N2CCN(C(=O)c3ccco3)CC2)c(OC)c1	-2.3	-0.8	-1.9	0.2	nt	0.9	nt	nt	nt	nt
C=CCNC(=S)N/N=C(\C)c1ccc(-n2ccnc2)cc1	-1.0	66.4*	3.5	-4.4	-15.3	5.2	-2.8	-7.0	-7.7	80.4*
Oc1ccc(-c2csc(Nc3ncccn3)n2)c(O)c1	-2.3	2.4	2.3	-0.2	-0.2	3.0	nt	nt	nt	nt
S=c1[nH]nc(-c2ccco2)n1C1CCCCC1	-1.8	24.6*	0.8	0.6	-3.8	-0.2	-2.8	52.4*	-6.5	34.1*
COc1ccc(C(CNS(=O)(=O)c2cccc(F)c2)N2CCCC2)cc1 (stereo not drawn)	nt	nt	nt	nt	nt	-1.9	nt	nt	nt	nt
CCc1ccc(-c2cc3c(=O)n(CC(=O)NCCCN4CCN(CC)CC4)nc(C)n3n2)cc1	-3.5	1.8	-1.6	2.1	nt	2.7	nt	nt	nt	nt
Cn1c2ccccc2c(=O)c2ccc(C#CC3(N)CCCCC3)cc21	-2.8	27.6*	6.0	0.0	nt	12.3	-2.5	-0.5	-10.0	39.2*
COc1ccccc1-c1nc(C#N)c(NCCCn2ccnc2)o1	-0.7	18.4*	4.7	-10.0	-3.6	5.0	-3.5	-6.4	-5.0	34.5*
Cc1cccc(-n2c(=S)[nH]c3nc4c(cc3c2=O)COC(C)(C)C4)c1	-0.2	1.2	7.2	-0.8	-15.2	1.4	nt	nt	nt	nt
COc1ccc(CC(=O)Nc2ccc(S(=O)(=O)Nc3nc(C)cc(C)n3)cc2)cc1	0.6	-2.3	-0.9	nt	-4.0	4.1	nt	nt	nt	nt
CCCCC1=CC2=CC(=O)C(C)(OC(=O)CC)C(=O)C2=CN1C(CO)CO (stereo not drawn)	nt	nt	12.6	2.3	-4.5	17.4	nt	nt	nt	nt
O=c1[nH]c(SCc2n[nH]c(=S)n2-c2ccccc2)nc2ccccc12	-3.0	28.0*	-8.8	1.3	-8.3	-1.4	-0.8	55.1*	-0.3	40.2*
c1ccc(CN2CCN(CCCNc3ccc4nnc(-c5ccccc5)n4n3)CC2)cc1	-2.0	62.4*	6.1	-1.8	-14.6	4.6	-0.2	4.0	0.8*	76.1*
CN1CCN(c2ccc(NC(=O)c3ccc4c(c3)OCCO4)cc2)CC1	-1.8	17.6*	4.3	-1.3	0.7	-1.2	-2.5	-5.9	-5.9	34.1*
CCN(CC)CCNc1ncnc2c1sc1nc(N3CCOCC3)c3c(c12)CCCC3	-2.6	15.5*	-9.9	5.5	-15.2	-3.0	-3.9	-0.1	-7.2	33.3*
